Here are results for 1 compound from paper PMC5790683 (Journal of Pharmaceutical Analysis, 2013).

What is called AUC(0-inf) is the area under the concentration-time curve extrapolated to infinity. The low end stands for low exposure, the high end for high exposure. As usually defined, the AUC(0-t) is exposure summed from dosing to a finite time, without extrapolation to infinity. Broadly, the Cmax is the highest concentration seen after dosing. A word on the Tmax: it is the time at which the peak concentration occurs. Broadly, the half-life is how long it takes for the measured level to halve. High values mean slow loss, low ones fast loss.

Series [1] in a line: Pharmacokinetic study in healthy male subjects after oral desmopressin. The conditions noted are these: human, plasma, 0.4 mg. In kind it is in vivo. The essentials: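 Healthy male volunteers (n=6), fasted 9 h, received a single oral 0.4 mg dose (2×0.2 mg tablets). Plasma was spun at 3200 rpm for 10 min, stored at −20±5 °C, spiked with IS, extracted and quantified by positive-ESI MRM UPLC–MS/MS (HSS T3 column, 40 °C; LLOQ 1.01 pg/mL). Non-compartmental analysis.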

The nature of series [2]: Processed sample stability. In kind it is physicochemical. As to conditions: 45 h at 2-8 °C, UPLC-MS/MS, mean of n=6. The essentials:
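Processed-sample stability was tested at LQC and HQC in human plasma, six replicates per level: autosampler 48 h, wet extract 45 h, reinjection 24 h. Extracts were analysed by UPLC–MS/MS against a 9-point calibration of 1.01–200 pg/mL. Acceptance was accuracy within ±15% and precision ≤15% RSD.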

Consider `NC(=O)CC[C@@H]1NC(=O)[C@H](Cc2ccccc2)NC(=O)[C@H](Cc2ccc(O)cc2)NC(=O)CCSSC[C@@H](C(=O)N2CCC[C@H]2C(=O)N[C@H](CCCN=C(N)N)C(=O)NCC(N)=O)NC(=O)[C@H](CC(N)=O)NC1=O` [desmopressin], for which, in series [1], the AUC(0-inf) came out at 0.157 ± 0.051 ng·h/mL, the AUC(0-t) turned out to be 0.149 ± 0.046 ng·h/mL, the Cmax is 0.035 ± 0.0081 ng/mL and the Tmax is 1.4 ± 0.48 h. Also, in series [1], the half-life was 3.48 ± 0.5 h and the level at 1.25 h is 0.0361 ng/mL. The “Accuracy/stability (%), Process (wet extract)” value in series [2] (spiked 3.05 pg/mL (LQC)) was determined as 94.84%. Moreover, the “Accuracy/stability (%), Process (wet extract)” value in series [2] (spiked 156.23 pg/mL (HQC)) was 99.20%.
